What is called IC50 is the concentration needed to halve the response being measured.

This note sets out measurements from PMC3131532 (Chemistry & biology, 2011).

Assay [1] addresses T1, PfSENP1 (Plasmodium falciparum, UniProt Q8I583). The experiment in a line: PfSUMO-pro cleavage assay with recombinant PfSENP1. Format: biochemical. The following applies: gel assay; VEA-260 0–200 µM; JCP analogs 0–300 µM; NEM 10 mM. Summed up:
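Recombinant PfSENP1, His6-tagged (imidazole-eluted) or untagged (released from CPD fusion with 100 µM InsP6), expressed in E. coli BL21(DE3) for 3 hr at 30°C after 0.1 mM IPTG induction. Enzyme pretreated with test compound or 10 mM N-ethylmaleimide; for the 0–200 µM series, PfSENP1 was 100 nM. PfSUMO-pro then added; reactions run on SDS-PAGE with Coomassie-type staining. No-enzyme substrate lane served as control.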

Assay [2] relates to PfSENP activity in parasite lysates. The assay is described as follows: PfSUMO-pro processing assay in parasite lysates. The assay is classed as biochemical, Plasmodium falciparum. The following applies: mixed stage lysates; VEA-260 0–200 µM; NEM 10 mM; hSUMO-VS 10 µM. Summed up:
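Soluble mixed-stage parasite lysate was pretreated with test compound, NEM or hSUMO-VS, then given PfSUMO-pro substrate. For the library screen, 10 µg lysate was preincubated 30 min at room temperature with 100 µM (final) test compound from a DMSO stock. PfSUMO-pro was then added at 10 µM final for 1 h at 37°C. Reactions were quenched with SDS loading dye, resolved by SDS-PAGE and stained with Gelcode Blue. Controls were DMSO-treated lysate and substrate without lysate.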

In a further assay the target is T2, hSENP1 (Homo sapiens, UniProt Q9P0U3).
T2 sequence (Q9P0U3 419-644 limits assumed): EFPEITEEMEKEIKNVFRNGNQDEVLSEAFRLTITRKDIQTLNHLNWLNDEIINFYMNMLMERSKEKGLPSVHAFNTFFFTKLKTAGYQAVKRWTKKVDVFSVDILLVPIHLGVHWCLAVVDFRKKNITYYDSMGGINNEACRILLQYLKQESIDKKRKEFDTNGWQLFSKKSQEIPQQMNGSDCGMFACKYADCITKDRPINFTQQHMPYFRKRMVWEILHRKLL
The assay is described as follows: SENP fluorogenic substrate. The assay is classed as biochemical. The note with it: read-out: IC50 hSENP1; substrate QTGG-AFC.

Another assay has as its target T3, hSENP8 (deNEDDylase) (Homo sapiens, UniProt Q96LD8).
T3 sequence (Q96LD8 1-212): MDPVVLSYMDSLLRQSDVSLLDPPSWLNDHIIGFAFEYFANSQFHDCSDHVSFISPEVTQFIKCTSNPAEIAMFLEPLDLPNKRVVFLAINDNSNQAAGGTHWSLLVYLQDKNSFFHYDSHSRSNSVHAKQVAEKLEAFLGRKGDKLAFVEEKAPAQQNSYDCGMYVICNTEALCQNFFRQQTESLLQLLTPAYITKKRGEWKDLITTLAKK
The assay is described as follows: fluorogenic substrate. The assay is classed as biochemical. The note with it: read-out: IC50 hSENP8 (deNEDDylase); substrate LRGG-AFC.

The next assay addresses T4, hSENP2 (Homo sapiens, UniProt Q9HC62).
T4 sequence (Q9HC62 1-589): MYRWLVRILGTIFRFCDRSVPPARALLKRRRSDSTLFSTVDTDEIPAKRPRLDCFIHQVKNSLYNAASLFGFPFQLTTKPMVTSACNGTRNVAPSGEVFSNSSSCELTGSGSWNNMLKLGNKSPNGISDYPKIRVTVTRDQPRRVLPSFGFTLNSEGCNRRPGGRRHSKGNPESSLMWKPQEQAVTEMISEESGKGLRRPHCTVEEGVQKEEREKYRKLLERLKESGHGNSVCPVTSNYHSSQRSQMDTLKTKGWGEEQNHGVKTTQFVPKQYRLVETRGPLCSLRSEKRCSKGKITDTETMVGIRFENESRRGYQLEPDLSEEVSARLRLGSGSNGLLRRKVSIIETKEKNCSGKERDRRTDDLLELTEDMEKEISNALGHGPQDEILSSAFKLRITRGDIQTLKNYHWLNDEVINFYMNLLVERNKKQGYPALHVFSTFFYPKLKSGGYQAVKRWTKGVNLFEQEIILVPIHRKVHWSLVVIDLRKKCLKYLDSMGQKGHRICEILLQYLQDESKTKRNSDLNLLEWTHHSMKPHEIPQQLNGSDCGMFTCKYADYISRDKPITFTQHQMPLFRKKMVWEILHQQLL
The assay is described as follows: SENP fluorogenic substrate. Format: biochemical. The note with it: read-out: IC50 hSENP2; substrate QTGG-AFC.

Another assay deals with T5, UCH-L3 (Homo sapiens, UniProt P15374).
T5 sequence (P15374 1-230): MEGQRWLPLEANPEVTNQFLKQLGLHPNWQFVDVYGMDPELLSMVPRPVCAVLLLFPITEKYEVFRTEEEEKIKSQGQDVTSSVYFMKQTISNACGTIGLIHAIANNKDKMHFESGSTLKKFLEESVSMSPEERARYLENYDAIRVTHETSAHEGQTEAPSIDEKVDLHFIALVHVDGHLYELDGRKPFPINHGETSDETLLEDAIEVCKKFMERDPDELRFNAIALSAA
The experiment in a line: DUB fluorogenic substrate. Format: biochemical. The note with it: read-out: IC50 UCH-L3; substrate LRGG-AFC.

A further assay concerns falcipains 1/2/3. The experiment in a line: Competition for labeling with activity-based probes. Format: biochemical, Plasmodium falciparum. The following applies: mixed-stage lysates; VEA-260 0–250 µM. Summed up:
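Mixed-stage P. falciparum total lysates were pretreated with test compound (0–250 µM), or with unlabelled DCG-04 (100 µM) as a competition control, then labelled with 125I-DCG-04. Proteins were resolved by SDS-PAGE, and residual probe labelling was read by autoradiography.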

A further assay addresses T6, hSENP6 (Homo sapiens, UniProt Q9GZR1).
T6 sequence (Q9GZR1 1-1112): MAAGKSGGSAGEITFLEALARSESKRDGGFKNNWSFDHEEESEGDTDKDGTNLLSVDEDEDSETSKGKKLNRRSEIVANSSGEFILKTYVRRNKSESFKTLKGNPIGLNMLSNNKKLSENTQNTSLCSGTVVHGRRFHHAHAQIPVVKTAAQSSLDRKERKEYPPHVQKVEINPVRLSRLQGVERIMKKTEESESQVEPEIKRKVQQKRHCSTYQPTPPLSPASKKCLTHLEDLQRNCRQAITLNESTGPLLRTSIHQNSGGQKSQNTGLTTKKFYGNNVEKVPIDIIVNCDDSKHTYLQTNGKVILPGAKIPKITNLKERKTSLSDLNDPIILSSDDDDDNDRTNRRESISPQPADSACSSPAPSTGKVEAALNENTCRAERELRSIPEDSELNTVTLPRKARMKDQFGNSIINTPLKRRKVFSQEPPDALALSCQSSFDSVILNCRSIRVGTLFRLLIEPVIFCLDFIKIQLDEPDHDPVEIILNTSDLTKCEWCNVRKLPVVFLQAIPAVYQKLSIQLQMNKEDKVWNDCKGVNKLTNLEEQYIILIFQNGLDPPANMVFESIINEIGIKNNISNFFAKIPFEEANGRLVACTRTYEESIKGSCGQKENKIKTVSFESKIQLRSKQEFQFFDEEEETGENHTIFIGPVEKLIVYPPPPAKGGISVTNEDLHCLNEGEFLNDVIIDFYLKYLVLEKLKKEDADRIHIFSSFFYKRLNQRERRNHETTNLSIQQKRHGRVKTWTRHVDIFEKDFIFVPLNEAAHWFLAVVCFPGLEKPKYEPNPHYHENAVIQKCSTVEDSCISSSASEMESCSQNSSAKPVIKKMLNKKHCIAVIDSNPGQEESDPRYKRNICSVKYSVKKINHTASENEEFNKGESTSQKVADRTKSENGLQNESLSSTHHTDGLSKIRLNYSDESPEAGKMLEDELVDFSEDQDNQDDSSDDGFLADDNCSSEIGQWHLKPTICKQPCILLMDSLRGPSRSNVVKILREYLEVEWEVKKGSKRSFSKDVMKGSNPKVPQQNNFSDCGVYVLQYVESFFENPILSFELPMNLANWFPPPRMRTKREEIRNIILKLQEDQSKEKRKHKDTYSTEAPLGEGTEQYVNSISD
The experiment in a line: SENP fluorogenic substrate. Format: biochemical. The note with it: read-out: IC50 hSENP6; substrate LRGG-AFC.

Assay [3] addresses T1, PfSENP1. The experiment in a line: Reversibility of PfSENP1 inhibition. The assay is classed as biochemical. The note with it: 200 µM inhibitor, 2 hr 37°C, then dilution and Ni-NTA enrichment. The procedure, abridged: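 PfSENP1 (200 nM) exposed to test compound (200 µM), N-ethylmaleimide (10 mM) or DMSO for 2 hr at 37°C. Input sample taken. Treated enzyme then diluted, recaptured on Ni2+-NTA and eluted with 300 mM imidazole. Input and eluate each added to PfSUMO-pro; cleavage resolved by SDS-PAGE with protein stain.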

Assay [4] deals with T1, PfSENP1. The assay is described as follows: SENP fluorogenic substrate. The assay is classed as biochemical. The note with it: read-out: IC50 PfSENP1; substrate QTGG-AFC.

Turning to `CCN1C(=O)C=CC1=O` [NEM, N-ethylmaleimide, reference compound], the “inhibition of PfSUMO-pro cleavage by recombinant PfSENP1” value on PfSENP1 [1] is “cleavage was inhibited”. Besides, the “inhibition of PfSENP activity in parasite lysates” value in assay [2] is “processing activity could be blocked”.
For the molecule `O=C(O)c1cccc(C(=O)NCc2ccc(C(=O)NNC(=O)[C@H]3O[C@@H]3C(=O)N(Cc3cccc4ccccc34)Cc3cccc4ccccc34)cc2)c1` [VEA-260], the “inhibition of PfSUMO-pro cleavage by recombinant PfSENP1” value at PfSENP1 [1] is “as potent as the original JCP-666”. The 50% inhibitory concentration (IC50) at hSENP1 was 7.1 µM; on hSENP8 (deNEDDylase), 9.1 µM; on hSENP2, 3.7 µM; at UCH-L3, around 100 µM; on hSENP6, above 100 µM; on PfSENP1 [4], 16.2 µM. In addition, the “inhibition of PfSENP activity in parasite lysates” value in assay [2] is “as potent as the original JCP-666”. Moreover, the “inhibition of falcipains (residual probe labeling)” value in the assay on falcipains 1/2/3 is “did not inhibit any of the falcipains”. The “reversibility of PfSENP1 inhibition” value at PfSENP1 [3] is reported as “irreversible inhibitor”.
